GI50 data for ten molecules are collected here from ChEMBL document CHEMBL2434878, “Synthesis and antimycobacterial activity of analogues of the bioactive natural products sampangine and cleistopholine” (Eur J Med Chem, 2013).

For this test, the system named is Mycobacterium tuberculosis variant bovis. The experiment in a line: Antimicrobial activity against Mycobacterium bovis AN5 expressing luciferase reporter gene assessed as growth inhibition after 6 days by luminometry. The test is classed as functional. Particulars: AN5, 144 h. A digest of the protocol: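 Other mycobacteria (M. avium ssp. avium ATCC 15769, ssp. paratuberculosis ATCC 19698, M. bovis AN5) were grown in 7H9 with 10% OADC and 0.2% glycerol; M. bovis had 0.05% Tween 80 in place of glycerol, and paratuberculosis had mycobactin J (2 mg/ml); all were grown at 39 °C. Serial dilutions were tested by the luciferase luminometry assay and the 50% growth-reduction concentration was read.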
Background: In a reporter assay the amount or activity of a reporter protein is the signal.

Regarding `CN(C)/C=C/c1nc(-c2ccccc2)cc2c1C(=O)c1ccccc1C2=O`, the concentration for 50% growth inhibition (GI50) turned out to be 640 nM. Regarding `CN(C)/C=C/c1nc(-c2ccc(Cl)cc2)cc2c1C(=O)c1ccccc1C2=O`, the concentration for 50% growth inhibition (GI50) is 490 nM. Next, `CN(C)/C=C/c1nc(-c2ccc(F)cc2)cc2c1C(=O)c1ccccc1C2=O`: 480 nM.

In the case of `COc1ccc(-c2cc3c4c(nccc4n2)-c2ccccc2C3=O)cc1`, the GI50 was found to be 520 nM.

`Cc1ccc(-c2cc3c(c(/C=C/N(C)C)n2)C(=O)c2ccccc2C3=O)cc1`: the GI50 was determined as 580 nM. Under `O=C1c2ccccc2-c2nccc3nc(-c4ccc(F)cc4)cc1c23` stands 670 nM. Take `COc1ccc(-c2cc3c(c(/C=C/N(C)C)n2)C(=O)c2ccccc2C3=O)cc1`: the concentration for 50% growth inhibition (GI50) amounted to 470 nM.

Consider `O=C1c2ccccc2-c2nccc3nc(-c4ccccc4)cc1c23`, for which the GI50 stood at 670 nM. Next, `COc1ccc(-c2cc(O)c3c(c2)C(=O)c2ccccc2C3=O)cc1`: 380 nM.

On to `O=C1c2ccccc2C(=O)c2c(O)cc(-c3ccccc3)cc21`, for which the 50% growth inhibitory concentration (GI50) came to 800 nM.

By GI50 is commonly meant the concentration that inhibits growth by half.
